Source: PubChem
KCNQ1 act: potentiators or activators of human KCNQ1 potassium channel; CHO-K1 KCNQ1, thallium flux FluxOR fluorescence; active compounds read high; P51787; actives 0.35% (n = 310,000); B-score at 10 µM;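 active means fluorescence ratio B-score, a plate-corrected score, at least three library SD, with initial intensity B-score within 5 SD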
Target sequence (P51787 whole entry, looked up): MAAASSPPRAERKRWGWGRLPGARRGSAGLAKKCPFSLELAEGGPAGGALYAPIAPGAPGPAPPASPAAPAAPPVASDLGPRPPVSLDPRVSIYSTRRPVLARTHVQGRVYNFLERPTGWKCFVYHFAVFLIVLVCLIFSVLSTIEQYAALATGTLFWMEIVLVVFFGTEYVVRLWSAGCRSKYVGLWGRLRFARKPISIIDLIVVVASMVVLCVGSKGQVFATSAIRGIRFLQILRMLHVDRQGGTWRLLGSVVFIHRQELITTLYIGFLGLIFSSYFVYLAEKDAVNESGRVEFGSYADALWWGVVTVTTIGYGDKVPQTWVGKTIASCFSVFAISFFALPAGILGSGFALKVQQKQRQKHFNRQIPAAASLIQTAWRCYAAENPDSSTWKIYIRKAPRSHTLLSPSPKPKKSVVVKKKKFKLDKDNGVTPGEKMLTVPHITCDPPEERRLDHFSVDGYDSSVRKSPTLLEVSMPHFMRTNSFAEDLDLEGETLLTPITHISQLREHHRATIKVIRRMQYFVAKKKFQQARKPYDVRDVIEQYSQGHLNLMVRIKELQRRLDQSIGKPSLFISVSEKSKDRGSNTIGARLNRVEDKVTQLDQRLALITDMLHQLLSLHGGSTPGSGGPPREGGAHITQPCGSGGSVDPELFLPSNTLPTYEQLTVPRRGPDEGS
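Material: CHO-K1 cells stably expressing KCNQ1. Medium: assay buffer for compound exposure, DMSO matched across wells. Reagent: K+/Tl+ depolarizing stimulus. Compound dosing: single-concentration screen. Times: 37 °C overnight plating, 90-min dark dye load, 20-min compound pretreatment. Technique: FluxOR Tl+ flux fluorescence.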
KCNQ1 inh: blocks the human KCNQ1 potassium channel | actives 1.3% (n = 310,000) | CHO-K1 KCNQ1, FluxOR thallium flux fluorescence; active compounds read high | P51787 | B-score at 10 µM | AID 2642;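 active means compounds whose thallium flux B-score, printed positive for inhibition, exceeds three library SD while starting fluorescence stays within three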;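 further: channel opened by potassium depolarization with thallium stimulus after 20 min compound exposure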
KCNK9 block: human KCNK9 channel inhibition | Q9NPC2 | HEK293 KCNK9, FluxOR thallium flux fluorescence; active compounds read low | B-score at 10 µM | actives 1.2% (n = 310,000) | AID 488922;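 active means ratio B-score over 3 SD below the library mean, with starting fluorescence within 5 SD of its mean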;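 further: negative B-score means less thallium flux so channel inhibition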
hERG rescue: shields human hERG channel from block by proarrhythmic agents. Q12809. CHO-hERG, FluxOR thallium flux, dofetilide IC70 present. activation (rescue from dofetilide block), less the hit threshold, % at 10 µM. actives 0.51% (n = 310,000). AID 1511;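 active means activation above the mean of controls blocked by dofetilide plus 5 SD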;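 further: thallium influx through hERG after potassium depolarization seen as dye fluorescence rise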
KCNK3 block: human KCNK3 channel inhibition, primary screen. CHO-KCNK3 thallium flux, FluxOR fluorescence; active compounds read low. B-score at 10 µM. actives 0.84% (n = 340,000);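 active means B-score under library mean minus 4 SD, starting fluorescence ratio at most library mean plus 5 SD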;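 further: more negative B-score means stronger inhibition of thallium flux through KCNK3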
KCNQ1 inh valid: confirmation of human KCNQ1 potassium channel inhibitors; inhibition, % at 10 µM; shares compounds with KCNQ1 inh; actives 93% (n = 1,600); KCNQ1 cell line, FluxOR thallium flux fluorescence;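 active means primary screen active, with duplicate mean exceeding buffer control mean plus 3 SD of buffer wells, cut at about 28% in these data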;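 further: 0% = buffer control ratio and 100% = XE991 inhibitor control ratio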
CHO Tl flux: KCNQ1 inhibitor counter-screen hit in parental CHO cells | parental CHO-K1, FluxOR thallium flux fluorescence ratio; active compounds read low; zero means no signal rise above baseline | AID 588366 | fluorescence ratio (Tl flux) at 10 µM | actives 21% (n = 1,600) | shares compounds with KCNQ1 inh;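 active means mean of duplicate thallium-flux fluorescence ratios in parental host cells more than 5 SD below the buffer control mean, cut at about 0.38 in these data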;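 further: ratio is peak minus minimum fluorescence divided by baseline fluorescence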
KCNQ1 APC inh: human KCNQ1 inhibition validated by electrophysiology; calls only at 10 µM; KCNQ1-CHO cells, automated patch clamp current; actives 20% (n = 490); shares compounds with KCNQ1 inh;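 active means KCNQ1 current drop exceeding 3 SD of negative control wells, seen in both duplicate runs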;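 further: steady state current during a 2 s step from -80 to +40 mV; negative values mean current inhibition and positive values mean potentiation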
KCNQ2 inh: KCNQ1 inhibitor that also blocks rat KCNQ2 channel; shares compounds with KCNQ1 inh; KCNQ2 cells, FluxOR thallium flux fluorescence; inhibition, % at 10 µM; actives 71% (n = 1,600); AID 651746;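 active means mean percent inhibition of the KCNQ2 thallium signal more than 5 SD above the buffer-only control wells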;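 further: KCNQ2 expressed in CHO cells; 0% = buffer control wells and 100% = XE-991 inhibitor control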
KCNQ1 KCNE1 spec: human KCNQ1/KCNE1 inhibition in KCNQ1 specificity screen | shares compounds with KCNQ1 inh | KCNQ1/KCNE1 cells, FluxOR thallium flux fluorescence | inhibition, % at 10 µM | actives 77% (n = 1,600);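 active means mean percent inhibition of duplicate wells above the buffer-only control mean plus 3 SD of those controls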;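 further: 0% = buffer only wells and 100% = XE-991 inhibitor control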
An asterisk follows results filed as active; i = inactive; . = no result shown; + = active, no number. Shown are actives, neighbours in structure and some others; about 3.1% of the full set was active somewhere.

SMILES	KCNQ1 act	KCNQ1 inh	KCNK9 block	hERG rescue	KCNK3 block	KCNQ1 inh valid	CHO Tl flux	KCNQ2 inh	KCNQ1 KCNE1 spec	others
c1ccc(Cn2ncc3c(N4CCN(C(c5ccccc5)c5ccccc5)CC4)ncnc32)cc1	i	10*	i	9.4*	i	+	0.376*	i	i
O=C(c1cc(-c2cccs2)on1)N1CCN(C(c2ccccc2)c2ccccc2)CC1	i	6*	i	-20.2	i	99.0*	0.41	103.3%*	125.5%*
O=C(NCc1ccco1)c1cccc(NS(=O)(=O)c2cccc(F)c2)c1	i	i	i	-6.3	i	.	.	.	.
CC1CN(C(=O)COC(=O)c2ccc(N(C)C)cc2)CC(C)O1 (stereo not given)	i	i	i	-8.9	i	.	.	.	.
O=C1CCCCC1C(Nc1ccc(Br)cc1)c1ccccc1 (stereo not given)	i	8*	-6.58*	-3.0	i	126.5*	0.439	89.0%*	171.5%*	KCNQ1 APC inh=+
COc1ccc(-c2cc(C(=O)N3CCN(c4ccccc4F)CC3)c3ccccc3n2)c(OC)c1	i	7*	i	-19.1	i	110.5*	0.394	i	176.0%*	KCNQ1 APC inh=i
Cc1ccc(S(=O)(=O)c2c(N)n(CCC(C)C)c3nc4ccccc4nc23)cc1	i	15*	i	-11.8	i	75.0*	0.42	i	97.0%*
c1coc(CNc2ncnc3sc4c(c23)CCCCC4)c1	i	i	i	-20.8	i	.	.	.	.
Cc1ccc(C(=O)N2CCCC(C(=O)c3ccc(Cl)cc3C)C2)cn1 (stereo not given)	i	i	i	-3.7	i	.	.	.	.
CCOC(=O)C(C)Oc1ncnc2cccc(F)c12 (stereo not given)	i	i	i	-3.1	i	.	.	.	.
Cc1cc(C(=O)Nn2c(C3CCCCC3)nc3ccccc3c2=O)ccc1[N+](=O)[O-]	i	i	i	-5.6	i	.	.	.	.
CC(C)CCN1C(=O)c2cccc3c(N)ccc(c23)C1=O	i	24*	i	-42.1	i	+	0.0055*	i	i
Cc1ccccc1NC(=O)c1ccc2nc(N3CCOCC3)sc2c1	i	i	i	-12.5	i	.	.	.	.
CCOc1ccc(N2CC(C(=O)Nc3ccc4c(c3)OCCO4)CC2=O)cc1 (stereo not given)	i	i	i	-14.9	i	.	.	.	.
Cc1ccc(S(=O)(=O)N(Cc2ccccc2)Cc2ccco2)cc1	i	7*	i	-15.1	i	96.0*	0.461	92.7%*	40.5%*	KCNQ1 APC inh=i
CCCc1cc(C(=O)N2CCN(C(c3ccccc3)c3ccccc3)CC2)no1	i	10*	i	-11.5	i	125.5*	0.401	106.3%*	162.5%*	KCNQ1 APC inh=i
Cc1ccc(C2=NN(CCC(=O)NCCCN3CCOCC3)C(=O)CC2)cc1	i	i	i	-8.0	i	.	.	.	.
O=[N+]([O-])c1cc(N=Nc2ccc3ccccc3c2)ccc1O	i	i	i	-5.0	i	.	.	.	.
O=C(Nc1ccccn1)c1cc(-c2cccc(Cl)c2)nc2ccccc12	i	7*	i	-18.6	i	92.0*	0.405	115.0%*	151.0%*	KCNQ1 APC inh=i
C=CCNc1nc2ccccc2nc1NS(=O)(=O)c1ccc(Cl)cc1	i	6*	i	-5.0	i	50.5*	0.438	64.3%*	i
